In ChEMBL document CHEMBL4433236, “Synthesis and structure activity relationships of a series of 4-amino-1H-pyrazoles as covalent inhibitors of CDK14” (Bioorg Med Chem Lett, 2019):
pIC50: −log10 of the molar value. The source made the active and inactive calls. The calls are words filed in the database; no cut-off is given here.

Key:
[1] = biological target: Cyclin-dependent kinase 14/Cyclin-Y (Homo sapiens, UniProt O94921); experiment: Inhibition of recombinant GST-tagged human full length CDK14/cyclin Y (2 to end residues) preincubated for 30 mins by Lantha screen eu binding assay; type: protein-complex assay
Cyclin-dependent kinase 14/Cyclin-Y, sequence (O94921 whole entry): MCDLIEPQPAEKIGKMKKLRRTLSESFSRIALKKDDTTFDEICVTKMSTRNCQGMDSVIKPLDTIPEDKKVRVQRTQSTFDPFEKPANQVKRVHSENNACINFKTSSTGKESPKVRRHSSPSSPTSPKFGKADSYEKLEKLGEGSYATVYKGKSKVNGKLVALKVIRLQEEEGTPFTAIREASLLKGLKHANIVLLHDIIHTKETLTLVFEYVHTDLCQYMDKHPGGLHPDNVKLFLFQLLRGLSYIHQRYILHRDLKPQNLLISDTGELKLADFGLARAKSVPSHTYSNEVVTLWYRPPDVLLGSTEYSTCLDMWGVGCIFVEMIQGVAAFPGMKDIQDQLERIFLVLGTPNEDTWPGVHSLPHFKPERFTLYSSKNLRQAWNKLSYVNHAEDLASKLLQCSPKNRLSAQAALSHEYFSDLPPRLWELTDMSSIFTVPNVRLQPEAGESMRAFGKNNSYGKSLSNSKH
Cyclin-dependent kinase 14/Cyclin-Y, sequence (Q8ND76 whole entry, further chain): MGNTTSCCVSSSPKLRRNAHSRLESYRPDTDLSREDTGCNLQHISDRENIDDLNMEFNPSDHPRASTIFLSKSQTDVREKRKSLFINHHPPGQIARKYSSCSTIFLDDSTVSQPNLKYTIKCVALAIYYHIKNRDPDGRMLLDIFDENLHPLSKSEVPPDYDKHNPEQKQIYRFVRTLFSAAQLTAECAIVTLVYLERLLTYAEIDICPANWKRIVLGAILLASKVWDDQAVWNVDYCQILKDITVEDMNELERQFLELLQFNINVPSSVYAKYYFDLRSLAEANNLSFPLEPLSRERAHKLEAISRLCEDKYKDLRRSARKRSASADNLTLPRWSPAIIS
Outline: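 CDK14 binding was measured in a LanthaScreen binding assay. IC50 is the average of three replicates, reported ± standard error.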

HCT-116 = experiment: Antiproliferative activity against human HCT116 cells assessed as reduction in cell viability after 72 hrs by cell titer glo-based luminescence assay; type: functional; conditions: HCT-116, 72 h
[2] = biological target: T1, Cyclin-dependent kinase 14 (Homo sapiens, UniProt O94921); experiment: Inhibition of FLAG-tagged CDK14 (unknown origin) expressed in human HEK293 cells assessed as blocking of CDK14 pulldown at 500 to 1000 nM incubated for 4 hrs by biotinylated JNK-IN- based pull down assay; type: cell-based
T1 sequence (O94921 whole entry): as the sequence (O94921 whole entry) above
Outline: (§1)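 Cells were treated with compound at various doses for 4 h and then lysed. Lysates were incubated with biotinylated JNK-IN-7 and captured on streptavidin-coated beads. CDK14 capture was detected by western blot.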

[3] = biological target: T1, Cyclin-dependent kinase 14; experiment: Inhibition of FLAG-tagged CDK14 (unknown origin) expressed in human HEK293 cells assessed as blocking of CDK14 pulldown incubated for 4 hrs by biotinylated JNK-IN- based pull down assay; type: cell-based; outline: as §1
[4] = biological target: T1, Cyclin-dependent kinase 14; experiment: Inhibition of FLAG-tagged CDK14 (unknown origin) expressed in human HEK293 cells assessed as blocking of CDK14 pulldown up to 1000 nM incubated for 4 hrs by biotinylated JNK-IN- based pull down assay; type: cell-based; outline: as §1
[5] = biological target: Cyclin-dependent kinase 17 (Homo sapiens) (UniProt Q00537); experiment: Inhibition of CDK17 in human HCT116 cells at 1 uM incubated for 4 hrs by KINATIV live cell profiling protocol based assay
Cyclin-dependent kinase 17 (Homo sapiens), sequence (Q00537 whole entry, looked up): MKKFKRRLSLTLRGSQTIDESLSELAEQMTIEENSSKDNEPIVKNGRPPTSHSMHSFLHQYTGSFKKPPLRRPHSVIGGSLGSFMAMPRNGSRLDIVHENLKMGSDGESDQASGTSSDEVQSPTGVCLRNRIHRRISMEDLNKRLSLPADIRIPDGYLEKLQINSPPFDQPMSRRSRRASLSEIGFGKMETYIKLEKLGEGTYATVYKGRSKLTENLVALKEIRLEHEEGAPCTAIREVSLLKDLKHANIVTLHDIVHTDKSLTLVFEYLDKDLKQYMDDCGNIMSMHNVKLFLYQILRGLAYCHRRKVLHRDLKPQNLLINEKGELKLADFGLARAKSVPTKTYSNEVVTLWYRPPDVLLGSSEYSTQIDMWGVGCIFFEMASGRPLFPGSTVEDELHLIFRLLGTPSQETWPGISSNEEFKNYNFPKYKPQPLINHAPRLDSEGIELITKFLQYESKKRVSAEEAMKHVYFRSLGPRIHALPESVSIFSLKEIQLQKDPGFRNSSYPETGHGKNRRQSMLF
Outline: (§2)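 Cellular kinase selectivity was profiled on the KiNativ platform, with compounds tested at 1 μM.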

[6] = biological target: Cyclin-dependent kinase 16 (Homo sapiens) (UniProt Q00536); experiment: Inhibition of CDK16 in human HCT116 cells at 1 uM incubated for 4 hrs by KINATIV live cell profiling protocol based assay; outline: as §2
Cyclin-dependent kinase 16 (Homo sapiens), sequence (Q00536 whole entry): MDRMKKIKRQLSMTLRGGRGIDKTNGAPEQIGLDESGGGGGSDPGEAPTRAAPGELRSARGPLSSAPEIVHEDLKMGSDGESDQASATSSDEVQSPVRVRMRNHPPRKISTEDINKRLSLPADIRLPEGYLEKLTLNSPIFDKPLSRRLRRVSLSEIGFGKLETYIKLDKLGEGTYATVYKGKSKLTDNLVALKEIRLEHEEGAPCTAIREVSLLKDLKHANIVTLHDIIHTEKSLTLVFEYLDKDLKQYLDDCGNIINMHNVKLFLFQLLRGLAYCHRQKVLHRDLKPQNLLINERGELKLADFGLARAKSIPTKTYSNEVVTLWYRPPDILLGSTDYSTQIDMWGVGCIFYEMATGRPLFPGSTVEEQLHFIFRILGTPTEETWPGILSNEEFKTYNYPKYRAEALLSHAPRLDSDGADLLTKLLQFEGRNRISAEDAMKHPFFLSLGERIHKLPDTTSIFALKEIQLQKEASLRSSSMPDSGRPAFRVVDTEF

CDK2/Cyclin-Y = CDK2/Cyclin-Y (Homo sapiens, UniProt P24941+Q8ND76); experiment: Inhibition of recombinant NanoLuc-tagged CDK2/cyclin Y expressed in human HCT116 cells at 1 uM incubated for 20 to 24 hrs by NanoBRET assay; type: cell-based
[7] = biological target: Cyclin-dependent kinase 18 (Homo sapiens) (UniProt Q07002); experiment: Inhibition of CDK18 in human HCT116 cells at 1 uM incubated for 4 hrs by KINATIV live cell profiling protocol based assay; outline: as §2
Cyclin-dependent kinase 18 (Homo sapiens), sequence (Q07002 whole entry): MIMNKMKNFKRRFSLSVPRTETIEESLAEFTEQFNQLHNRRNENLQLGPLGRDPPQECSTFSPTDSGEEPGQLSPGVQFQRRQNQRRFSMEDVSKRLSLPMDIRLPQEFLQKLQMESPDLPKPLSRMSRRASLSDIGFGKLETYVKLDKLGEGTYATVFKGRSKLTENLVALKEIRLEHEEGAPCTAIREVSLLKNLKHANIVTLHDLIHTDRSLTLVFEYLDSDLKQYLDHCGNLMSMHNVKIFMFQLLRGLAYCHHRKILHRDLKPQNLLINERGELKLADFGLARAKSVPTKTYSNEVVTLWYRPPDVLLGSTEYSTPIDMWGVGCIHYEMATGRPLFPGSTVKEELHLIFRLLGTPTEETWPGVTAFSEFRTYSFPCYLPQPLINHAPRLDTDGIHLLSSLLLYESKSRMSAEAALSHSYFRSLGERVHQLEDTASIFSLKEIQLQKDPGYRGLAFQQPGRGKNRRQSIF

Compound	pIC50 [1]	pIC50 (HCT-116)	pIC50 [3]	also measured
C=CC(=O)Nc1cccc(C(=O)N2CCC(NC(=O)c3n[nH]cc3NC(=O)c3c(Cl)cccc3Cl)CC2)c1	7.35	7.49	–	inhibition [2]: Active
CN(C)CC/C=C/C(=O)Nc1ccc(S(=O)(=O)N2CC[C@@H](NC(=O)c3n[nH]cc3NC(=O)c3c(Cl)cccc3Cl)C2)cc1	7.39	< 5.00	< 6.00	inhibition [4]: Active
CN(C)C/C=C/C(=O)Nc1cccc(S(=O)(=O)N2CCC(NC(=O)c3n[nH]cc3NC(=O)c3c(Cl)cc(Cl)cc3Cl)CC2)c1	–	5.23 to 5.94	–	inhibition [5]: > 75%; inhibition [6]: > 90%; pIC50 (CDK2/Cyclin-Y): 6.59; inhibition [7]: > 75%
CN(C)C/C=C/C(=O)Nc1cccc(S(=O)(=O)N2CCC(NC(=O)c3n[nH]cc3NC(=O)c3ccccc3)CC2)c1	8.52	6.36	6.00	–

Further lines, with some results ahead:

pIC50 [1]	pIC50 (HCT-116)	pIC50 [3]	Compound	also measured
< 6.00	6.49	–	Cc1cc(NC(=O)c2cccc(NC(=O)/C=C/CN(C)C)c2)ccc1NC(=O)c1n[nH]cc1NC(=O)c1c(Cl)cccc1Cl	–
< 6.00	–	–	C=CC(=O)Nc1cccc(C(=O)Nc2ccc(NC(=O)c3n[nH]cc3NC(=O)c3c(Cl)cccc3Cl)c(C)c2)c1	–
–	7.42	6.00	CN(C)C/C=C/C(=O)Nc1cccc(C(=O)Nc2ccc(NC(=O)c3n[nH]cc3NC(=O)c3c(Cl)cccc3Cl)cc2)c1	inhibition [2]: Active
